Values belong to the compound of their own block, whether it stands above or below them.
Assays:
[1] = molecular target: P2Y purinoceptor 6 (Rattus norvegicus, UniProt Q63371); test: Antagonist activity at rat P2Y6 receptor expressed in astrocytoma cells assessed as inhibition of intracellular calcium mobilization; type: functional, cell-based
In short: (§1)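 Astrocytoma cells stably expressing the receptor, loaded with Fura-2 AM. Cells preincubated with test agent for at least 20 min, then challenged with 1 μM UTP (P2Y2), 3 μM UTP (P2Y4) or 3 μM UDP (P2Y6). Ca2+ fluorescence read at ex 320/em 520 nm. Full curves (7-8 concentrations over 3 log units) run when inhibition exceeded 40% at 10 μM. Three experiments, each in triplicate.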

[2] = molecular target: P2Y purinoceptor 4 (Homo sapiens, UniProt P51582); test: Antagonist activity at human P2Y4 receptor expressed in astrocytoma cells assessed as inhibition of intracellular calcium mobilization; type: functional, cell-based; in short: as §1
Sequence of P2Y purinoceptor 4 (P51582 whole entry): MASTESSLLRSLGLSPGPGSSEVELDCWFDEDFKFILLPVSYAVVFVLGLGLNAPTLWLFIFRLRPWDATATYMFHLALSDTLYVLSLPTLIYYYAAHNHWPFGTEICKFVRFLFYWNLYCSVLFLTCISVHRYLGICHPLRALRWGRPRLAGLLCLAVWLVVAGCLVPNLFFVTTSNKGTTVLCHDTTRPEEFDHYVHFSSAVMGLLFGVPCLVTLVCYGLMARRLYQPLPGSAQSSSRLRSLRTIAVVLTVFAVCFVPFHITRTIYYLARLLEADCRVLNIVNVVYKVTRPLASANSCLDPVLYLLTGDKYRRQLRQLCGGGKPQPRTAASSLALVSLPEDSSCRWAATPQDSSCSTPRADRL

[3] = molecular target: T1, 5'-nucleotidase (Rattus norvegicus, UniProt P21588); test: Inhibition of rat ecto-5'-nucleotidase expressed in Sf9 cells by capillary electrophoresis method
T1 sequence (P21588 whole entry): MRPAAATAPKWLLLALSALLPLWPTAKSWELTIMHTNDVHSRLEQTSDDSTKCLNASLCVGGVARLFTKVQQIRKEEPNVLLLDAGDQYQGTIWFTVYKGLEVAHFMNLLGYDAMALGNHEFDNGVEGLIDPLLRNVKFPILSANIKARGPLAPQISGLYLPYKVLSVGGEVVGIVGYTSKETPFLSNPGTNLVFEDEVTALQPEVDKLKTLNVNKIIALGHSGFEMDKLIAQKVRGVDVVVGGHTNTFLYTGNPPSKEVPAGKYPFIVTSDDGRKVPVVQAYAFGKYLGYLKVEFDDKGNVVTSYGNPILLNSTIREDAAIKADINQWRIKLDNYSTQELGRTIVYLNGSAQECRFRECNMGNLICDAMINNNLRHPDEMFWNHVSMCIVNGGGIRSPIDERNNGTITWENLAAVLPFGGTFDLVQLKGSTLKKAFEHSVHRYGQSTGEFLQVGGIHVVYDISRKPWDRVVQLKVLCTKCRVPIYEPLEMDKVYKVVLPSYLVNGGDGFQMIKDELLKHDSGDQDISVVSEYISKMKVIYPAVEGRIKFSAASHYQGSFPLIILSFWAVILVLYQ
In short: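 Rat eN, GST-fused, made in Sf9 cells and purified on GSH-agarose. 500 μM AMP in Hepes pH 7.4 with Mg2+/Ca2+, 37 °C for 15 min. Adenosine measured by capillary electrophoresis at 260 nm. Inhibitor at 6-8 concentrations spanning about 3 log units. […] Three experiments, each in duplicate.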

[4] = molecular target: T2, Ectonucleoside triphosphate diphosphohydrolase 1 (Homo sapiens, UniProt P49961); test: Inhibition of human NTPdase1 by capillary electrophoresis method
T2 sequence (P49961 whole entry): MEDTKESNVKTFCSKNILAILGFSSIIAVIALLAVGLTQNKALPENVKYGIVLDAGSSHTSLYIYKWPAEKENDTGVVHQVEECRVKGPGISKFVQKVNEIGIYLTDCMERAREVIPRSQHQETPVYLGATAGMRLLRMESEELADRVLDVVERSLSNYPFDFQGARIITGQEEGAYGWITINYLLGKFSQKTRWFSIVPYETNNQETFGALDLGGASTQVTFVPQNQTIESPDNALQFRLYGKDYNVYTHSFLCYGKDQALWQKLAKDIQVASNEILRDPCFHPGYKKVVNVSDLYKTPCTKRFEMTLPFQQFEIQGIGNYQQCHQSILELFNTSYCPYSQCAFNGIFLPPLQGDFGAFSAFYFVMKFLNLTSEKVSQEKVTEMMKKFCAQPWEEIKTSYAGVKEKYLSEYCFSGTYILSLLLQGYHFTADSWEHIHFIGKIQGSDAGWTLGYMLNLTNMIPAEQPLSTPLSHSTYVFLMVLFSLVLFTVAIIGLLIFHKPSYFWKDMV
In short: (§2)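 Membrane preparations containing human NTPDase1, 2 or 3. Inhibitor added in water or 1% DMSO. Incubated 10 min at 37 °C, stopped at 99 °C for 5 min. Diluted with 20 μM UMP as internal standard, then analysed by capillary electrophoresis. Triplicates in two experiments.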

[5] = molecular target: T3, Ectonucleoside triphosphate diphosphohydrolase 3 (Homo sapiens, UniProt O75355); test: Inhibition of human NTPdase3 by capillary electrophoresis method; in short: as §2
T3 sequence (O75355 whole entry): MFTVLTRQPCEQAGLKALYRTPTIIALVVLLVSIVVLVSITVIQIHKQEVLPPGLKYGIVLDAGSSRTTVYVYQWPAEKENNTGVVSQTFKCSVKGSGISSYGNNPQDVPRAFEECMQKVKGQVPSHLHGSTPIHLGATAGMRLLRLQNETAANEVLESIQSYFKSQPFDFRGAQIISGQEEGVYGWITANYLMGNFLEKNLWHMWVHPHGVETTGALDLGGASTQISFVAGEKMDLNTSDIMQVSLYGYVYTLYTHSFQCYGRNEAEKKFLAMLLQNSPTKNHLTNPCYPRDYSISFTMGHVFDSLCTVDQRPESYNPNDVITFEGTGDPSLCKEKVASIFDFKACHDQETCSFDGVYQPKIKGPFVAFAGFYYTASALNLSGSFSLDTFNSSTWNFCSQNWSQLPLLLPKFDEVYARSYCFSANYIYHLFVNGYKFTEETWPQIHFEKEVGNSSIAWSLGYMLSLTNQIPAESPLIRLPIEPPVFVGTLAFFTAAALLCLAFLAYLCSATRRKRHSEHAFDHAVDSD

[6] = molecular target: T4, Ectonucleoside triphosphate diphosphohydrolase 2 (Homo sapiens, UniProt Q9Y5L3); test: Inhibition of human NTPdase2 by capillary electrophoresis method; in short: as §2
T4 sequence (Q9Y5L3 whole entry): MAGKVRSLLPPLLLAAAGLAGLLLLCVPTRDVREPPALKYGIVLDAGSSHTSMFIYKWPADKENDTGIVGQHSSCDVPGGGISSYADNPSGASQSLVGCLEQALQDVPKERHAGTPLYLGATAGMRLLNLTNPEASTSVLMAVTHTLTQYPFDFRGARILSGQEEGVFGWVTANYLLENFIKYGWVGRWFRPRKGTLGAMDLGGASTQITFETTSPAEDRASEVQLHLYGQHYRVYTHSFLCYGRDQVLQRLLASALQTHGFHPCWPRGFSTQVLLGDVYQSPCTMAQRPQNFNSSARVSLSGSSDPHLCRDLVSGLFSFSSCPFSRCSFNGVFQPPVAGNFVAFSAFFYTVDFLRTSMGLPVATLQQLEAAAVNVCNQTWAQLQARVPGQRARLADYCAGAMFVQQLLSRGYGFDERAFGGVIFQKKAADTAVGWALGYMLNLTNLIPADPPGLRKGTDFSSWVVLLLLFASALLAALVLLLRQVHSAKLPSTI

[7] = molecular target: P2Y purinoceptor 2 (Homo sapiens, UniProt P41231); test: Antagonist activity at human P2Y2 receptor expressed in astrocytoma cells assessed as inhibition of intracellular calcium mobilization; type: functional, cell-based; in short: as §1
Sequence of P2Y purinoceptor 2 (P41231 whole entry): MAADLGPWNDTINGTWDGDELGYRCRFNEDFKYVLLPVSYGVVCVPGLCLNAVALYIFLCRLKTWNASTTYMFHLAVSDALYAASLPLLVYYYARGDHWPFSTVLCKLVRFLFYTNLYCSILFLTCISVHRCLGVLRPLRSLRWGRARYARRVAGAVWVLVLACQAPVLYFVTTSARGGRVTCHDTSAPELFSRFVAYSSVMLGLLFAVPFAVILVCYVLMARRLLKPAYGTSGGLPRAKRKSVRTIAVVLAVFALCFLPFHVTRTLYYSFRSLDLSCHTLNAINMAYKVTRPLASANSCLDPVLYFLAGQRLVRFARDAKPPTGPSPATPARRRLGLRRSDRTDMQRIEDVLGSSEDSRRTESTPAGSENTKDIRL

[8] = Selectivity ratio of Ki for rat ecto-5'-nucleotidase to Ki for human NTPdase1
[9] = molecular target: T5, Ectonucleoside triphosphate diphosphohydrolase 1 (Rattus norvegicus, UniProt P97687); test: Inhibition of rat NTPdase1 by capillary electrophoresis method
T5 sequence (P97687 whole entry): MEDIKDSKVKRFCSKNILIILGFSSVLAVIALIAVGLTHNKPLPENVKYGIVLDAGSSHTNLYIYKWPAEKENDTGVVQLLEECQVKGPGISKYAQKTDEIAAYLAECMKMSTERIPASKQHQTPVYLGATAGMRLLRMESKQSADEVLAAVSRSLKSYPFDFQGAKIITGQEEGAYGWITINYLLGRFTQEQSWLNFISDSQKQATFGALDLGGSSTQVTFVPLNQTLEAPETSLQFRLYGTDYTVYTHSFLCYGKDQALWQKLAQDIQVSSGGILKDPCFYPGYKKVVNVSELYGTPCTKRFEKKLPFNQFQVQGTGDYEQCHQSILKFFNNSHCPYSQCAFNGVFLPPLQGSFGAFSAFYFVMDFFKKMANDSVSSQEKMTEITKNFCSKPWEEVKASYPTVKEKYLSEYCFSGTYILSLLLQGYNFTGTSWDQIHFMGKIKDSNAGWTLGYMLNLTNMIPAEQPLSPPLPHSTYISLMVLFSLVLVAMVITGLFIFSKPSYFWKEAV

[10] = molecular target: T6, Ectonucleoside triphosphate diphosphohydrolase 2 (Rattus norvegicus, UniProt O35795); test: Inhibition of rat NTPdase2 by capillary electrophoresis method
T6 sequence (O35795 whole entry): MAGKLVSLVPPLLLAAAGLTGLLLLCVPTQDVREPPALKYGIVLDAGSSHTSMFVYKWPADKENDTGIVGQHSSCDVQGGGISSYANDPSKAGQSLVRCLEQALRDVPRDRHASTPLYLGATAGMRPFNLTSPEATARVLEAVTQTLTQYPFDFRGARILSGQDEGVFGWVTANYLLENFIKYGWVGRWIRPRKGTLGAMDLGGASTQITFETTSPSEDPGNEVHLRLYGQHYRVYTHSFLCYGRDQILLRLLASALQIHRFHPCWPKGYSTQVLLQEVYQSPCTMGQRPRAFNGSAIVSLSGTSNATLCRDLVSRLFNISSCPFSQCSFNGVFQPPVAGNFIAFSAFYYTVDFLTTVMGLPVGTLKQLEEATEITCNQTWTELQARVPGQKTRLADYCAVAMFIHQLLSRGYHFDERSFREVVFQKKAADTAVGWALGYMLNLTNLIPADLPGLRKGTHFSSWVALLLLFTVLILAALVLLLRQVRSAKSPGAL

[11] = molecular target: T7, Nucleoside triphosphate diphosphohydrolase 3 (Rattus norvegicus, UniProt A6I415); test: Inhibition of rat NTPdase3 by capillary electrophoresis method
T7 sequence (A6I415 whole entry): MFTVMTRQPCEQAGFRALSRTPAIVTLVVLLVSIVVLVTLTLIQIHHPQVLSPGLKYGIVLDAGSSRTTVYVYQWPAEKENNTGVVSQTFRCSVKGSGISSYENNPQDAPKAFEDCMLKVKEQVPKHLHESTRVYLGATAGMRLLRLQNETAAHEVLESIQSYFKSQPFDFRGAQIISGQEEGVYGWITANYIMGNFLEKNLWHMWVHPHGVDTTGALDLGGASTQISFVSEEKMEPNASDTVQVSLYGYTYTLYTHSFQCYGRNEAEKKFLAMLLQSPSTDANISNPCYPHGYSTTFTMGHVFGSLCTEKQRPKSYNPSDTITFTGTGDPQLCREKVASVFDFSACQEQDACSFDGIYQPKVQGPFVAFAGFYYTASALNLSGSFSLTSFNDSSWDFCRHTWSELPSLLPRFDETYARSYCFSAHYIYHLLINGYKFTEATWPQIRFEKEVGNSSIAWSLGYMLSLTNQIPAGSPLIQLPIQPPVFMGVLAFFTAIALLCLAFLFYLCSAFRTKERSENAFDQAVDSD

[12] = molecular target: T8, 5'-nucleotidase (Rattus norvegicus) (UniProt P21588); test: Inhibition of rat ecto-5'-nucleotidase expressed in Sf9 cells at 1 mM by capillary electrophoresis method
T8 sequence (whole entry): T1 sequence (P21588 whole entry)
In short: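 Test agent at 1 mM with 500 μM AMP in 10 mM Hepes pH 7.4, 2 mM MgCl2, 1 mM CaCl2. Incubated 15 min at 37 °C, stopped at 99 °C for 10 min. Adenosine quantified by capillary electrophoresis, UV peak area at 260 nm.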

Sequence of P2Y purinoceptor 6 (Q63371 whole entry): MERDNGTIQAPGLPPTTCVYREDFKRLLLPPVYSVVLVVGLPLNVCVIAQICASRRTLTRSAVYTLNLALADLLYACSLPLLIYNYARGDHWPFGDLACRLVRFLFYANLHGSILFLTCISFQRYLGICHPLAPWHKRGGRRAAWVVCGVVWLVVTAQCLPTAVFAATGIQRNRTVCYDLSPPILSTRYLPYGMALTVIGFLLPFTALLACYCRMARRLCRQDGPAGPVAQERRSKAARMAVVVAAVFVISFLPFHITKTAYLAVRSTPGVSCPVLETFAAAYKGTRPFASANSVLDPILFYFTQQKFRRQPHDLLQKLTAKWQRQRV

IC50 [1]: 10 µM
IC50 [2]: > 10 µM
Ki [3]: 0.26 µM
Ki [4]: > 40 µM
Ki [5]: > 60 µM
Ki [6]: > 200 µM
IC50 [7]: 29.9 µM
Ratio Ki [8]: > 150
SMILES: Nc1c(S(=O)(=O)O)cc(Nc2ccc(F)cc2C(=O)O)c2c1C(=O)c1ccccc1C2=O

IC50 [1]: 5.3 µM
IC50 [2]: 2.37 µM
Ki [3]: 0.62 µM
Ki [4]: 10.7 µM
Ki [6]: > 200 µM
IC50 [7]: 4.63 µM
SMILES: Nc1c(S(=O)(=O)O)cc(Nc2ccc(O)cc2)c2c1C(=O)c1ccccc1C2=O

SMILES: Nc1c(S(=O)(=O)O)cc(Nc2ccc(Nc3nc(Cl)nc(Nc4cccc(S(=O)(=O)O)c4)n3)c(S(=O)(=O)O)c2)c2c1C(=O)c1ccccc1C2=O [RB 2]
IC50 [2]: 9.79 µM
Ki [3]: 3.07 µM

Ki [3]: 11.3 µM
SMILES: Nc1c(S(=O)(=O)O)cc(Nc2ccc(Br)cc2)c2c1C(=O)c1ccccc1C2=O

Ki [3]: 1.51 µM
SMILES: Nc1c(S(=O)(=O)O)cc(Nc2ccc(Oc3ccccc3)cc2)c2c1C(=O)c1ccccc1C2=O

Ki [3]: 3.43 µM
SMILES: Nc1c(S(=O)(=O)O)cc(Nc2ccc(S(=O)(=O)O)cc2)c2c1C(=O)c1ccccc1C2=O

IC50 [1]: > 10 µM
Ki [9]: 49.1 µM
IC50 [2]: 25.8 µM
Ki [3]: 15.2 µM
Ki [10]: 35.8 µM
Ki [11]: 14.3 µM
IC50 [7]: 11 µM
SMILES: Nc1c(S(=O)(=O)O)cc(Nc2ccccc2)c2c1C(=O)c1ccccc1C2=O [ACID BLUE 25]

Ki [3]: 36 µM
SMILES: Cc1cc(C)c(Nc2cc(S(=O)(=O)O)c(N)c3c2C(=O)c2ccccc2C3=O)c(C)c1N

Ki [3]: 12.3 µM
SMILES: Cc1cccc(Nc2cc(S(=O)(=O)O)c(N)c3c2C(=O)c2ccccc2C3=O)c1

Ki [3]: 2.93 µM
SMILES: Nc1c(S(=O)(=O)O)cc(Nc2cccc3cc4ccccc4cc23)c2c1C(=O)c1ccccc1C2=O

Ki [3]: 47 µM
inhibition [12]: 47%
SMILES: Nc1ccccc1Nc1cc(S(=O)(=O)O)c(N)c2c1C(=O)c1ccccc1C2=O

Ki [3]: 1.84 µM
SMILES: Nc1c(S(=O)(=O)O)cc(Nc2ccccc2O)c2c1C(=O)c1ccccc1C2=O

Ki [3]: 2.74 µM
SMILES: Cc1ccc2ccccc2c1Nc1cc(S(=O)(=O)O)c(N)c2c1C(=O)c1ccccc1C2=O

Ki [3]: 4.81 µM
SMILES: Nc1c(S(=O)(=O)O)cc(Nc2ccc(Cl)cc2)c2c1C(=O)c1ccccc1C2=O

Ki [3]: 5.67 µM
SMILES: Nc1c(S(=O)(=O)O)cc(Nc2ccc(F)cc2)c2c1C(=O)c1ccccc1C2=O

Ki [3]: 1.66 µM
SMILES: Nc1c(S(=O)(=O)O)cc(NC2CCCCC2)c2c1C(=O)c1ccccc1C2=O

Ki [3]: 6.53 µM
SMILES: Nc1c(S(=O)(=O)O)cc(Nc2ccccc2C(=O)O)c2c1C(=O)c1ccccc1C2=O

Ki [3]: 1.47 µM
SMILES: Nc1c(S(=O)(=O)O)cc(Nc2ccc3ccccc3c2)c2c1C(=O)c1ccccc1C2=O

Ki [3]: 3.43 µM
SMILES: Nc1c(S(=O)(=O)O)cc(Nc2ccc3cc(C(=O)O)ccc3c2)c2c1C(=O)c1ccccc1C2=O

From ChEMBL document CHEMBL1157570, “Development of potent and selective inhibitors of ecto-5'-nucleotidase based on an anthraquinone scaffold” (J Med Chem, 2010)
